From ChEMBL document CHEMBL1142350, “From rigid cyclic templates to conformationally stabilized acyclic scaffolds. Part I: the discovery of CCR3 antagonist development candidate BMS-639623 with picomolar inhibition potency against eosinophil chemotaxis” (Bioorg Med Chem Lett, 2008)
pIC50: −log10 of the molar value.

Key:
[1] = biological target: T1, C-C chemokine receptor type 3 (Homo sapiens, UniProt P51677); test: Displacement of [125I]eotaxin from human CCR3 receptor expressed in CHO cells; format: cell-based
T1 sequence (P51677 whole entry): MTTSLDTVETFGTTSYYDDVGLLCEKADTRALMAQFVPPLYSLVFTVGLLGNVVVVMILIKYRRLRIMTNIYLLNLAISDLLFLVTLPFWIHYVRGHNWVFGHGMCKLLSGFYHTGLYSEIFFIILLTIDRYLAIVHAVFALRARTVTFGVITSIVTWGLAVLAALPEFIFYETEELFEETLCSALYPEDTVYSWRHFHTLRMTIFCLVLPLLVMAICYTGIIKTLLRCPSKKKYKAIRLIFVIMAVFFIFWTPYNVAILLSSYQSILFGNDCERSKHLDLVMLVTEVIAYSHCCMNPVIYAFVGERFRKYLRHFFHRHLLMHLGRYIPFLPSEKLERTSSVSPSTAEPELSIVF

[2] = Metabolic stability assessed as clearance in human liver microsomes; format: ADME, Microsome
Cytochrome P450 2D6 = Cytochrome P450 2D6 (Homo sapiens, UniProt P10635)
Cytochrome P450 2D6, sequence (P10635 whole entry): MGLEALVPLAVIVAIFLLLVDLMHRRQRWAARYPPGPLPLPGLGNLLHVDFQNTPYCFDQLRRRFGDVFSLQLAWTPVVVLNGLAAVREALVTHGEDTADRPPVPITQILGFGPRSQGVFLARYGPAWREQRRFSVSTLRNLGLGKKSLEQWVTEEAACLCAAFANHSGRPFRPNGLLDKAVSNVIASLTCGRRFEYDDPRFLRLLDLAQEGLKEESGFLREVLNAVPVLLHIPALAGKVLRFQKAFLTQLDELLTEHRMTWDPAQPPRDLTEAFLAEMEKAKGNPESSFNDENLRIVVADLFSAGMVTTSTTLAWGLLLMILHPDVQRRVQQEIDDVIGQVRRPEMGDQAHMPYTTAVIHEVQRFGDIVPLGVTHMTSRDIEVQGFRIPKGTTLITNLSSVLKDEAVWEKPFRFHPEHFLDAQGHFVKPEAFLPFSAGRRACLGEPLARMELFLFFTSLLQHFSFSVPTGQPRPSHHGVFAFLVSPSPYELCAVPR

[3] = biological target: T2, C-C chemokine receptor type 3 (Homo sapiens) (UniProt P51677); test: Displacement of [125I]eotaxin from human CCR3 receptor expressed in CHO cells at 0.3 uM; format: cell-based
T2 sequence (whole entry): T1 sequence (P51677 whole entry)

[4] = Cmax in chimpanzee at 2 mg/kg, po; format: ADME, organism-based, Pan troglodytes; design: dose 2 mg/kg, route oral; conditions: in vivo
[5] = Cmax in dog at 10 mg/kg, po; format: ADME, organism-based, Canis lupus familiaris; design: dose 10 mg/kg, route oral; conditions: in vivo
[6] = Bioavailability in mouse at 10 mg/kg, po; format: ADME, organism-based; conditions: in vivo
[7] = Bioavailability in rat at 50 mg/kg, po; format: ADME, organism-based; conditions: in vivo
[8] = biological target: T1, C-C chemokine receptor type 3; test: Antagonist activity at human CCR3 receptor in human eosinophil assessed as inhibition of eotaxin-stimulated intracellular calcium flux; format: functional, cell-based
[9] = Cmax in rat at 50 mg/kg, po; format: ADME, organism-based; design: dose 50 mg/kg, route oral; conditions: in vivo
[10] = AUC in mouse at 10 mg/kg, po; format: ADME, organism-based; design: dose 10 mg/kg, route oral; conditions: plasma
[11] = Bioavailability in cynomolgus monkey at 10 mg/kg, po; format: ADME, organism-based, Macaca fascicularis; conditions: in vivo
[12] = AUC in rat at 50 mg/kg, po; format: ADME, organism-based; design: dose 50 mg/kg, route oral; conditions: plasma
[13] = AUC in dog at 10 mg/kg, po; format: ADME, organism-based, Canis lupus familiaris; design: dose 10 mg/kg, route oral; conditions: plasma
[14] = Cmax in cynomolgus monkey at 10 mg/kg, po; format: ADME, organism-based, Macaca fascicularis; design: dose 10 mg/kg, route oral; conditions: in vivo
[15] = Cmax in mouse at 10 mg/kg, po; format: ADME, organism-based; design: dose 10 mg/kg, route oral; conditions: in vivo
Cynomolgus monkey = test: Reduction of eosinophilia in Ascaris suum-challenged cynomolgus monkey at 5 mg/kg, po bid 2 hrs administered before pathogen challenge after 10 hrs; format: functional, Macaca fascicularis; design: scale not given: the % may be the effect or the level left
Outline: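 Cross-over design in five cynomolgus monkeys given vehicle or compound orally at 5 mg/kg b.i.d., 2 h before and 10 h after Ascaris suum aerosol challenge. Bronchoalveolar lavage was done 24 h after challenge and eosinophils were counted. Trough plasma levels were measured.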

[16] = AUC in cynomolgus monkey at 10 mg/kg, po; format: ADME, organism-based, Macaca fascicularis; design: dose 10 mg/kg, route oral; conditions: plasma
[17] = AUC in chimpanzee at 2 mg/kg, po; format: ADME, organism-based, Pan troglodytes; design: dose 2 mg/kg, route oral; conditions: plasma
[18] = Bioavailability in chimpanzee at 2 mg/kg, po; format: ADME, organism-based, Pan troglodytes; conditions: in vivo
[19] = Bioavailability in dog at 10 mg/kg, po; format: ADME, organism-based, Canis lupus familiaris; conditions: in vivo

SMILES	pIC50 [1]	pIC50 (Cytochrome P450 2D6)	further results
CCc1cc(NC(=O)N[C@H](C)[C@H](CN2CCC[C@@H](Cc3ccc(F)cc3)C2)N(C)C)cc(-c2nnnn2C)c1	9.30	–	–
Cc1cc(NC(=O)N[C@H](C)CCN2CCC[C@@H](Cc3ccc(F)cc3)C2)cc(-c2nnnn2C)c1	8.92	–	–
CC(C)c1cc(NC(=O)NCCCN2CCC[C@@H](Cc3ccc(F)cc3)C2)cc(-c2nnnn2C)c1	8.59	–	–
C[C@H](CCN1CCC[C@@H](Cc2ccc(F)cc2)C1)NC(=O)Nc1cc(-c2nnnn2C)cc(C(C)(C)O)c1	9.15	–	CLhep predicted [2]: 12 mL/min/kg
CCc1cc(NC(=O)N[C@H](C)CCN2CCC[C@@H](Cc3ccc(F)cc3)C2)cc(-c2nnnn2C)c1	8.70	–	–
CC(=O)c1cc(NC(=O)N[C@H](C)CCN2CCC[C@@H](Cc3ccc(F)cc3)C2)cc(-c2nnnn2C)c1	8.82	–	–
O=C(NCCCN1CCC[C@@H](Cc2ccc(F)cc2)C1)Nc1cc(-n2cccn2)cc(-n2cccn2)c1	8.80	5.55	–
CC[C@H](CCN1CCC[C@@H](Cc2ccc(F)cc2)C1)NC(=O)Nc1cc(-c2nnnn2C)cc(C(C)(C)O)c1	8.62	5.09	CLhep predicted [2]: 15 mL/min/kg
CC(C)c1cc(NC(=O)N[C@H](C)CCN2CCC[C@@H](Cc3ccc(F)cc3)C2)cc(-c2nnnn2C)c1	8.59	–	–
C[C@@H](CCN1CCC[C@@H](Cc2ccc(F)cc2)C1)NC(=O)Nc1cccc(-c2nnnn2C)c1	8.40	–	–
C[C@@H](CC(=O)N1CCC[C@@H](Cc2ccc(F)cc2)C1)NC(=O)Nc1cccc(-c2nnnn2C)c1	–	< 4.00	Activity [3]: 37%
C[C@H](CCN1CCC[C@@H](Cc2ccc(F)cc2)C1)NC(=O)Nc1cc(Br)cc(-c2nnnn2C)c1	8.77	–	–
C[C@H](CC(=O)N1CCC[C@@H](Cc2ccc(F)cc2)C1)NC(=O)Nc1cccc(-c2nnnn2C)c1	8.38	5.36	–
CCc1cc(NC(=O)NCCCN2CCC[C@@H](Cc3ccc(F)cc3)C2)cc(-c2nnnn2C)c1	9.00	–	–
CC(=O)c1cc(NC(=O)N[C@@H](C)CCN2CCC[C@@H](Cc3ccc(F)cc3)C2)cc(C(C)=O)c1	8.24	–	–
C[C@H](CCN1CCC[C@@H](Cc2ccc(F)cc2)C1)NC(=O)Nc1cc(-n2cccn2)cc(-n2cccn2)c1	8.77	5.52	–
CCC[C@H](CCN1CCC[C@@H](Cc2ccc(F)cc2)C1)NC(=O)Nc1cc(-c2nnnn2C)cc(C(C)(C)O)c1	8.82	6.00	CLhep predicted [2]: 17 mL/min/kg
C[C@H](CCN1CCC[C@@H](Cc2ccc(F)cc2)C1)NC(=O)Nc1cccc(-c2nnnn2C)c1	8.89	–	–
C[C@H](CCN1CCC[C@@H](Cc2ccc(F)cc2)C1)NC(=O)Nc1cc(-n2ccnn2)cc(-n2ccnn2)c1	8.70	–	–
C[C@@H](NC(=O)Nc1cccc(-c2nnnn2C)c1)[C@@H](O)CN1CCC[C@@H](Cc2ccc(F)cc2)C1	–	5.59	Cmax [4]: 173 nM; Cmax [5]: 926 nM; bioavailability [6]: 57%; bioavailability [7]: 45%; pIC50 [8]: 9.06; Cmax [9]: 3170 nM; AUC [10]: 3.15 µM·h; bioavailability [11]: 19%; AUC [12]: 21.3 µM·h; AUC [13]: 2.74 µM·h; Cmax [14]: 561 nM; Cmax [15]: 1540 nM; Activity (Cynomolgus monkey): 82%; AUC [16]: 1.05 µM·h; AUC [17]: 0.639 µM·h; bioavailability [18]: 16%; bioavailability [19]: 17%
CC(=O)c1cc(NC(=O)N[C@H](C)CCN2CCC[C@@H](Cc3ccc(F)cc3)C2)cc(C(C)=O)c1	8.57	–	–
